Compound activity (PubChem)
Most compounds without a hit are left out; they make up all but 2.8% or so of the library.
EP2 antag – human EP2 receptor antagonists, primary screen, TR-FRET cAMP, C6 glioma cells. Prostaglandin E2 receptor EP2 subtype (Homo sapiens), P43116. C6 glioma cells expressing human EP2; cells stimulated with saturating PGE2. inhibition, % at 25 µM. 0.52% of 260,000 active. AID 1422, 2008;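 active = percent inhibition above 40 after rounding to a whole number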;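 note: rat C6 glioma host cells with rolipram phosphodiesterase inhibitor present; the protocol text gives 20 µM as final concentration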
Target sequence (P43116 whole entry, looked up): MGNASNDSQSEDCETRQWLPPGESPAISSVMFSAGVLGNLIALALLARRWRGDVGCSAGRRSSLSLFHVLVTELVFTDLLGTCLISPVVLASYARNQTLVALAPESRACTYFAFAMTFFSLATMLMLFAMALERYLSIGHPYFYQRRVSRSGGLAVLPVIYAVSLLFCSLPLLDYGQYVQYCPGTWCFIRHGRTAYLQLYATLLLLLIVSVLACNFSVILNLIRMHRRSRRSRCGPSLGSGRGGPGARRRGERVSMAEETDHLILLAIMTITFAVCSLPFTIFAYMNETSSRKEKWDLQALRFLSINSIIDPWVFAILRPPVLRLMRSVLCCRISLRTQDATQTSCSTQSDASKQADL
EP2 mod – EP2 receptor modulators, cAMP readout, primary screen, cell-based, HTRF cAMP, PGE2 stimulation; AID 940, 2007; EP2-expressing cells, cAMP HTRF FRET, PGE2 co-stimulation; Prostaglandin E2 receptor EP2 subtype (Homo sapiens), P43116; 0.83% of 260,000 active; induction, % at 25 µM;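 active = compounds whose cAMP rise, as percent of the full-agonist control response, exceeds 60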;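 note: rat C6 glioma line stably carrying human EP2 under a CMV promoter; the protocol text gives 20 µM as final concentration; 100% = response of wells given 1 µM PGE2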
NPY2 pot ag – NPY-Y2 potentiators or agonists, primary screen, cell-based; cells expressing NPY-Y2, potentiator/agonist read-out; Neuropeptide Y receptor type 2 (Homo sapiens), P49146; AID 1359, 2008; activation, % at 3.6 µM; 0.45% of 220,000 active; in the data active = activation above about 27%;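 note: cells stimulated with NPY near EC25 plus isoproterenol at EC100; 0% = vehicle plus submaximal agonist and 100% = vehicle plus saturating agonist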
NPY Y1 blocker – NPY-Y1 receptor antagonists, primary screen, cell-based; Neuropeptide Y receptor type 1 (Homo sapiens), P25929; HEK293-CNG Y1 cells, membrane potential fluorescence; NPY at EC95, then isoproterenol; inhibition, % at 3.6 µM; 1% of 200,000 active;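 active = inhibition above the campaign mean inhibition of all tested compounds plus 3 SD, cut at about 20% in these data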;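 note: 0% = DMSO wells given NPY plus isoproterenol and 100% = isoproterenol alone without NPY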
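Assay system: HEK293 cells with Y1 receptor plus CNG channel | Probe or stimulus: NPY (25 nM), isoproterenol (1 µM), Ro 20-1724 (25 µM) | Timing: Compound incubation 1 h at room temperature, readout 45 min post-stimulation | Measured by: Membrane-potential fluorescent dye readout | Benchmarks: High control isoproterenol alone, low control NPY with isoproterenol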
NPY-Y2 antag – NPY-Y2 receptor antagonists, primary screen, cell-based. 0.99% of 140,000 active. AID 793, 2007. inhibition, % at 2.7 µM. Neuropeptide Y receptor type 2 (Homo sapiens), P49146. NPY-Y2 expressing cells, antagonist mode; in the data active = inhibition above about 17%;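 note: 0% = vehicle with agonist challenge and 100% = reference antagonist with challenge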
NPY1 pot ag – NPY-Y1 receptor potentiators or agonists, primary screen, cell-based | activation, % at 3.6 µM | AID 1304, 2008 | 0.37% of 220,000 active | NPY-Y1 expressing cells, potentiator/agonist activation; in the data active = activation above about 33%, passing the limit was not always enough;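 note: cells stimulated with NPY at EC10 then isoproterenol at EC100; 0% = low agonist plus stimulus and 100% = saturating agonist plus stimulus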
EP2 confirm – cAMP induction in EP2, EP4, beta2-AR and parental cells, confirmation, counter-screen for EP2 modulator project, cell-based, five parallel assays, C6 glioma, HEK293. shares compounds with EP2 mod. cAMP HTRF induction; plus low (about EC15) PGE2 agonist. calls only at 20 µM (by protocol). 47% of 1,300 active. AID 1080, 2008;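 active = cAMP induction above 50% in the main assay while under 30% in all four parallel counter assays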;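 note: rat C6 glioma cells stably expressing human EP2 receptor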
An asterisk follows results filed as active; i = inactive; nt = not tested or not shown; + = active, no number; ! = repeats disagree.

SMILES	EP2 antag	EP2 mod	NPY2 pot ag	NPY Y1 blocker	NPY-Y2 antag	NPY1 pot ag	EP2 confirm
CCOC(=O)N1CCN(CC(O)COCc2ccccc2)CC1 (centres undefined)	15	5	5	4	3	6	nt
CCn1c(SCC(=O)Nc2ccccc2Br)nnc1C1CCCCC1	7	25	nt	nt	nt	nt	nt
O=C(O)[C@@H](Cc1c[nH]c2ccccc12)C(=O)NO	13	15	nt	nt	nt	nt	nt
CCC(C)(C)n1nnnc1C(c1cc2cc(C)c(C)cc2[nH]c1=O)N1CCc2ccccc21 (centres undefined)	10	48	nt	nt	nt	nt	nt
O=C(c1ccc2c(c1)OCO2)N(Cc1cccs1)C1(C(=O)NC2CCCCC2)CCCCC1	4	71*	-13	55*	37*	-10	i
CCCc1cc(-c2[nH]ncc2-c2ccc3c(c2)OCCCO3)c(O)cc1OC	13	28	-9	1	2	23	nt
CCc1cc2cc3c(cc2nc1SCC(=O)OC(C)C)OCO3	2	81*	-1	15	nt	-14	+
CC1=C(C(=O)OCc2ccccc2)C(c2ccc(Cl)cc2Cl)NC(=O)N1CCCC(=O)O (centres undefined)	5	31	9	-1	1	-3	nt
c1ccc(CCc2ccccc2-c2nc(-c3cccnc3)no2)cc1	14	82*	-16	4	8	-49	+
O=C(c1ccc(Cl)cc1)c1oc2ccccc2c1CS(=O)c1ccccc1 (centres undefined)	1	71*	-24	6	9	-42	+
CCc1cccc(C)c1NC(=O)CSc1nnc(-c2ccoc2C)n1CC1CCCO1 (centres undefined)	9	-39	nt	nt	nt	nt	nt
Cn1c(CNc2ccc(F)cc2)nnc1SCC(=O)NNC(=O)Cc1ccccc1	8	51	16	2	nt	11	i
COc1ccc(-c2nnc(N3CCCCC3)c3ccccc23)cc1	14	25	-11	1	6	-9	nt
Cc1nc(SCCC(=O)O)c2ccccc2n1	25	83*	-21	7	8	-16	i
COc1ccc(-c2nnc(NC(=O)CC3CCCCC3)s2)cc1	10	4	nt	nt	nt	nt	nt
Cc1cc(=O)[nH]c(SCC(=O)N2CCC(C(N)=O)CC2)n1	6	13	13	7	1	-20	nt
CCC1(CC)Cc2ccccc2-c2nc(NCCO)[nH]c(=O)c21	16	69*!	6	-3	-1	-5	i
Cc1cc(C(F)(F)F)n2nc(C(=O)N3C4CCC3CC(c3ccc(F)cc3)C4)cc2n1 (centres undefined)	9	2	nt	nt	nt	nt	nt
CC(=O)Nc1nnc(-c2ccccc2Cl)s1	8	-62	nt	nt	nt	nt	nt
CCOC(=O)c1c(NC(=O)c2ccco2)sc2c1CCCCC2	19	79*	-9	-2	2	-7	+
COc1ccc(CCN(Cc2nc(-c3ccccc3)no2)Cc2nc(-c3ccccc3)no2)cc1OC	11	50	4	4	3	5	i
Cc1cccc2cc(CN(Cc3cccs3)C3(c4nnnn4C4CCCC4)CCCC3)c(=O)[nH]c12	13	66*	9	-2	2	-1	i
CC(C)N(CCNC(=O)c1oc(=O)c2ccccc2c1-c1ccccc1)Cc1ccco1	10	69*	-15	7	nt	-16	i
CCCc1nn2c(N)c(/C=C3\C=Nc4ccccc43)c(=O)nc2s1	7	4	11	-1	5	11	nt
c1ccc(-c2cc(-c3ccncc3)nc3ccc4ccccc4c23)cc1	5	99*	2	-3	1	6	+
SMILES	EP2 antag	EP2 mod	NPY2 pot ag	NPY Y1 blocker	NPY-Y2 antag	NPY1 pot ag	EP2 confirm
CC1=C(C#N)C(c2ccccc2O)C(C#N)=C(C)N1	11	22	11	-2	nt	15	nt
O=C(CNC1CCCCCC1)Nc1ccccc1N1CCCCC1	8	-17	-11	11	9	12	nt
CCN(CC(=O)NCc1ccc(F)cc1)C(=O)/C=C/c1cccs1	2	1	9	-1	nt	-5	nt
CCOC(=O)c1ccc(CN(Cc2ccc(C)cc2)S(=O)(=O)c2cccc([N+](=O)[O-])c2)cc1	4	65*	10	0	2	-15	i
COC(=O)[C@H]1C[C@H]1[C@@H](NC(=O)c1cccnc1)c1ccccc1	25	nt	nt	nt	nt	nt	nt
CC(C)Oc1nc(-c2ccccc2O)nc2ccccc12	10	80*	-1	-1	1	-14	+
CCCc1cc(=O)[nH]c(SCC(=O)N2CCC(C(=O)OCC)CC2)n1	13	68*	-4	0	-1	-13	i
CCc1nc2c(cnn2-c2ccc(Cl)cc2)c(=O)n1-c1ccc(OC)cc1	17	81*	-4	-1	4	13	i
CCn1ncc(Cl)c1C(=O)Nc1cc(Cl)ccc1Cl	7	70*	-9	14	3	-21	+
O=C(CSc1nnc2n(Cc3ccc(F)cc3)c3ccccc3n12)Nc1nccs1	8	-12	nt	nt	nt	nt	nt
Cc1cccc(-n2c(=S)[nH]c3c(oc4ccccc43)c2=O)c1	13	71*	8	1	3	-8	i
CCOC(=O)Cc1csc(NC(=O)CSc2nc(C(C)C)nc3sc4c(c23)CCCC4)n1	14	53	nt	nt	nt	nt	nt
CCOP(=O)(OCC)c1nc(-c2ccc(Cl)cc2)oc1NCc1ccccc1	4	78*	-2	2	nt	9	i
CCC(c1nnnn1Cc1ccco1)N(Cc1cc2cc(C)cc(C)c2[nH]c1=O)CC1CCCO1 (centres undefined)	13	82*	-2	19	12	-10	i
COc1ccc(NC(=O)CSc2nc3sc4c(c3c(=O)n2C)CCC4)cc1	5	-56	nt	nt	nt	nt	nt
O=C(Cc1ccc(F)cc1)N1CCC(n2cnc3cccnc32)CC1	7	-1	nt	nt	nt	nt	nt
O=S(=O)(C=C(c1ccccc1)c1ccccc1)c1ccccc1	14	77*	-4	4	7	4	+
C#CCSc1nc(Cc2ccc(Cl)cc2)nc2ccccc12	3	67*	9	-6	2	-15	+
O=C(Nc1ccccc1O)c1ccc(Br)o1	7	-57	nt	nt	nt	nt	nt
COc1ccc(-c2csc3nc(C)nc(N4CCC(C)CC4)c23)cc1OC	12	70*	-19	21*	nt	-29	i
O=C(NCc1ccco1)C(c1cccs1)N(C(=O)Cc1cccs1)c1ccccc1 (centres undefined)	9	83*	3	2	5	4	i
COc1ccc2c(c1OC)CN1CCc3cc4c(cc3[C@@H]1[C@@H]2O)OCO4	8	1	20	-1	0	-4	nt
